BindingDB's records for doi:10.1016/j.bmc.2008.08.048 (National Institute of Diabetes and Digestive and Kidney …, 2008)

Target: Transient receptor potential cation channel subfamily V member 1 (Rattus norvegicus, UniProt O35433)
Assay: Agonist-enhancing activity at TRPV1 receptor in E15 rat primary dorsal root ganglion cells assessed as capsaicin-induced 45Ca2+ influx by microplate liquid scintillation counter
How it was run: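 E15 rat DRG cultures grown 5–6 days at 35°C. Uptake with capsaicin ~0.5 µM, 10 min at 20°C, 0.5 µCi/well 45Ca2+ in Tris-HBSS pH 7.5. Compound up to 50 µM, 0.2% DMSO, from 25 mM stocks. Counts normalized to in-plate capsaicin-only wells (100%, 4 wells). Variable-slope sigmoid fit gave EC50, Hill slope and ΔEmax.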

Sequence of Transient receptor potential cation channel subfamily V member 1 (O35433 whole entry): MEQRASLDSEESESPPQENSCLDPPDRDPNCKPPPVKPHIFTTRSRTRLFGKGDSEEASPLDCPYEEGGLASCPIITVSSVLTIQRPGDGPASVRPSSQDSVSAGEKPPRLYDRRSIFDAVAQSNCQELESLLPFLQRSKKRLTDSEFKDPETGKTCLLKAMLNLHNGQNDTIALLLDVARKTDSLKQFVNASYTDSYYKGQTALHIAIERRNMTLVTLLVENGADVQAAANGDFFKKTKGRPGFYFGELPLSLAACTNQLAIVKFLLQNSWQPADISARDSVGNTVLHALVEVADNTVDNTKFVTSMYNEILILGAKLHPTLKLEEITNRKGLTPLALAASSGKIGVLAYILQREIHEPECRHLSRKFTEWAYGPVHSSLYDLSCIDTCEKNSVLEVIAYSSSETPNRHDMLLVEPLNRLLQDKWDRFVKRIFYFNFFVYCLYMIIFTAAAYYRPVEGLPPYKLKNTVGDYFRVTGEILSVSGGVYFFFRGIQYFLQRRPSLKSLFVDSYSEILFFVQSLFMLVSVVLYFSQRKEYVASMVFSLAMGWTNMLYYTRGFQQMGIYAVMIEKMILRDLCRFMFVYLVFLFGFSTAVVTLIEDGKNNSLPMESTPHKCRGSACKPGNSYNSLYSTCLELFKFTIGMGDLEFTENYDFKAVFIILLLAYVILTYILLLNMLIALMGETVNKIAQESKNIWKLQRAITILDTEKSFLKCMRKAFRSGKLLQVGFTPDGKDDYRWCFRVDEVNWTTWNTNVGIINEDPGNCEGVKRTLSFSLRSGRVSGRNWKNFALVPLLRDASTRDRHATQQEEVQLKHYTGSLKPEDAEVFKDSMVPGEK

CCOC(=O)C1=C(c2cccc(Cl)c2)N=C(C)C(C(=O)OCC)C1CC (single isomer, unassigned; (+)) [3,5-diethyl-2-methyl-4-ethyl-6-(3-chlorophenyl)-1,4-(+)-dihydropyridine-3,5-dicarboxylate]
EC50: 17 µM
